Bioassay records deposited in PubChem by several laboratories.
A selection: hits, their analogues and other compounds. The true share with any hit is near 4%.
TAAR1 ag – human TAAR1 agonism | Q96RJ0 | CHO RD-HGA16 TAAR1, Fluo-8 calcium fluorescence; vehicle wells 0%, saturating PEA agonist 100% | activation, % at 3 µM | 360,000 compounds, 0.99% hits | AID 624467;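 active = activation above the mean activation of all test compounds in the run plus 3 SD, cut at about 38% in these data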
Target sequence (Q96RJ0 whole entry, looked up): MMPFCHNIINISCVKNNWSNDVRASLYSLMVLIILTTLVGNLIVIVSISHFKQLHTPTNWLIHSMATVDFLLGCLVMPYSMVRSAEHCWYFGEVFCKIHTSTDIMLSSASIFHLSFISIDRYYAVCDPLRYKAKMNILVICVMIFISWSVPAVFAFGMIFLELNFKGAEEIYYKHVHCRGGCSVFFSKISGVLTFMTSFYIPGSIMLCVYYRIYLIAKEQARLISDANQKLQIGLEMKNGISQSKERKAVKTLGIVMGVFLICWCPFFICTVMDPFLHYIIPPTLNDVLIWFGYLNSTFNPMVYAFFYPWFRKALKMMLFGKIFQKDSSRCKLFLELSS
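System: CHO-derived RD-HGA16 cells with stable Gα16 and human TAAR1 / Times: 17-24 h plating, Fluo-8 75 min 37 °C, 30 min RT / Technique: calcium-sensitive Fluo-8 signal, excitation 470-495, emission 515-575 nm / Measure: % activation relative to PEA EC100 response / Benchmarks: DMSO and PEA EC100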
TAAR1 antagonist – human TAAR1 antagonism; inhibition, % at 3 µM; Q96RJ0; CHO RD-HGA16 TAAR1, Fluo-8 calcium fluorescence, antagonist; 360,000 compounds, 1.5% hits; AID 624466;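 active = inhibition above a per-plate cutoff, the mean inhibition of test compounds on that plate plus 3 SD, cut at about 49% in these data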;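 note: 0% = DMSO plus EC80 beta-PEA response and 100% = DMSO alone without agonist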
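Test system: RD-HGA16 CHO cells with stable hTAAR1 and Gα16 / Probe or stimulus: EC80 β-phenethylamine stimulus / Times: seeding 17-24 h prior, 75-min 37 °C, 30-min RT dye loading / Detection: Fluo-8 calcium-sensitive fluorescence / Read-out basis: % inhibition scaled between DMSO and EC80 PEA controls / Repeats: singlicate, one well per test compound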
GPR7 antagonist – antagonists of human GPR7 (neuropeptides B/W receptor 1) | P48145 | GPR7-expressing cells, fluorescence antagonist assay | inhibition, % at 4.4 µM | 290,000 compounds, 1.1% hits; in the data active = inhibition above about 16%, passing the limit was not always enough;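 note: cells stimulated with the agonist NPW; 0% = agonist with vehicle and 100% = vehicle without agonist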
Target sequence (P48145 whole entry, looked up): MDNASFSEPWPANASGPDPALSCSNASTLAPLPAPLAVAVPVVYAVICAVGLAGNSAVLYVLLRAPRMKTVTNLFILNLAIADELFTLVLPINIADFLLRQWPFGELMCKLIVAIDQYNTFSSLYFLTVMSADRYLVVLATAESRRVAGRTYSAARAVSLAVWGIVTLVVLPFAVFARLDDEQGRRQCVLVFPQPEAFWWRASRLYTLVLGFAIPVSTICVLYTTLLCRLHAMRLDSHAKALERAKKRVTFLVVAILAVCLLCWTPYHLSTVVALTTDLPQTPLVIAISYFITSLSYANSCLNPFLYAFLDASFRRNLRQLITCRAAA
DAGLB inh – blocks human DAGLB lipase activity. Q8NCG7. HEK293T DAGLB membrane lysate, EnzChek fluorogenic substrate. inhibition, % at 5.17 µM. 340,000 compounds, 0.059% hits. AID 504411; in the data active = inhibition above about 34%;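 note: 0% = enzyme with vehicle and 100% = wells lacking enzyme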
MPTP block – inhibitors of mitochondrial permeability transition pore; isolated mouse mitochondria, Ca2+ swelling absorbance, 30 min; inhibition, % at 10 µM; 360,000 compounds, 1.4% hits;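 active = inhibition of 50% or more, scaled per plate between neutral and stimulator controls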;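 note: 0% = DMSO wells given calcium and 100% = 1 mM EGTA wells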
GPR7 antag conf – confirmation of human GPR7 antagonists; inhibition, % at 4.4 µM; GPR7-expressing cells, calcium fluorescence antagonist mode; 2,400 compounds, 52% hits; shares compounds with GPR7 antagonist; in the data active = inhibition above about 24%;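 note: stimulated with the GPR7 agonist NPW; 0% = agonist plus vehicle and 100% = vehicle alone without agonist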
MCHR1 antag – MCHR1 (human) antagonism in GPR7 counter-screen; MCHR1-expressing cells, fluorescence antagonist assay; shares compounds with GPR7 antagonist; 2,400 compounds, 62% hits; inhibition, % at 4.4 µM; AID 2148; in the data active = inhibition above about 22%;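 note: 0% = vehicle with agonist and 100% = vehicle without agonist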
Numbers without * were called inactive; nt = no result given.

SMILES	TAAR1 ag	TAAR1 antagonist	GPR7 antagonist	DAGLB inh	MPTP block	GPR7 antag conf	MCHR1 antag
C=CCc1cccc([C@@H]2[C@@H](C)CC[C@H]3C(=O)N4[C@@H](c5cc(OC)c(OC)c(OC)c5)c5[nH]c6ccccc6c5C[C@H]4C(=O)N23)c1	nt	nt	33.1*	nt	nt	8.4	5.8
CCN1CCN(c2ccc(S(=O)(=O)N3CCCCC3)cc2NC(=O)/C=C/c2ccc(Cl)cc2)CC1	9.8	-0.7	nt	0.6	-1.1	nt	nt
CC(=O)/C(N=Nc1c(C)n(C)n(-c2ccccc2)c1=O)=C(\C)O	9.6	3.5	27.8*	1.5	-0.6	0.5	-3.5
COc1ccccc1CNCC(c1ccccc1)c1ccccc1	0.0	-7.4	41.6*	0.9	3.9	45.7*	33.8*
CCCCn1c(=O)[nH]c2nc3cc(N)ccc3nc2c1=O	27.9	24.3	5.7	-89.7	3.1	nt	nt
COC(=O)c1ccc(NC(=O)c2nc(S(=O)(=O)Cc3cccc(C)c3)ncc2Cl)cc1	-1.0	16.7	32.0*	2.4	-4.5	72.1*	85.9*
COc1ccccc1N1CCN(C(=O)/C=C/c2cccc([N+](=O)[O-])c2)CC1	2.8	-16.3	31.5*	0.4	2.5	16.1	33.0*
COc1cccc(NC(=O)c2nc(S(C)(=O)=O)ncc2Cl)c1	-1.4	0.7	32.7*	-2.9	4.3	41.8*	33.1*
COc1ccc(N2CCN(C(=O)c3cc4c(s3)CCCCC4)CC2)cc1	0.8	-4.4	nt	-10.9	-1.4	nt	nt
COc1ccc(CCN(C)C(=O)c2cc(-c3ccccc3)nc3ccccc23)cc1OC	3.4	13.4	-1.8	1.2	-2.0	nt	nt
Cc1ccc(S(=O)(=O)Nn2c(O)c(C=C3N=c4ccccc4=N3)sc2=S)cc1	11.1	33.0	-18.6	23.6	5.4	nt	nt
CN(c1ccccc1)S(=O)(=O)c1ccc(C(=O)NCCc2ccc(F)cc2)cc1	14.0	25.4	26.5*	-1.4	1.2	22.6	18.3
COc1ccc(C(C(=O)NCc2ccccc2)n2c(=O)c(-c3cc4ccccc4[nH]3)nc3ccccc32)cc1 (centres undefined)	0.5	-0.8	nt	nt	3.5	nt	nt
FC(F)(F)c1cccc(N2CCN(C(=S)NC3CCCC3)CC2)c1	2.3	2.7	4.1	-14.9	-2.8	nt	nt
N#Cc1ccsc1NC(=O)c1cccc([N+](=O)[O-])c1	10.6	16.5	-8.2	2.1	31.3	nt	nt
CC(=O)Nc1ccc(NC(=O)c2nc(S(=O)(=O)Cc3cccc(C)c3)ncc2Cl)cc1	-2.8	6.3	16.9	0.9	3.8	nt	nt
O=c1[nH]c2ccccc2c(O)c1Cc1ccccc1	3.5	8.7	22.1*	-0.8	-2.3	-0.5	-4.4
COC(=O)c1cc(NC(=O)C2COc3ccccc3O2)ccc1Cl (centres undefined)	7.7	12.5	-5.8	-3.0	1.1	nt	nt
COc1ccc(C(=O)NCc2nnc(SCC(=O)Nc3cc(Cl)ccc3OC)o2)cc1	-0.9	5.5	39.8*	-1.1	-0.7	9.9	15.4
CC1(C(=O)NS(=O)(=O)c2cccc(F)c2)CCN1C(=O)C1(c2ccc(Cl)cc2)CCC1 (centres undefined)	0.1	-4.5	nt	nt	-0.4	nt	nt
Cc1nonc1C(=O)N1CCCC(Nc2ccc(C(C)C)cc2)C1 (centres undefined)	-1.7	-36.4	24.6*	-1.9	0.1	5.4	26.2*
CCOc1cc(CNCCc2ccc(S(N)(=O)=O)cc2)cc(Cl)c1OCc1ccccc1	nt	nt	21.0	-2.6	46.3	nt	nt
O=C(c1ccco1)N1CCN(C2c3ccccc3-c3ccccc32)CC1	5.7	-6.5	-10.5	1.5	8.5	nt	nt
CCc1ccc(NC(=O)c2nc(S(=O)(=O)Cc3ccccc3)ncc2Cl)cc1	-1.0	37.1	56.1*	-0.2	-5.4	88.1*	102.8*
CC(=O)c1ccc(N2CCN(C(=O)c3cc4c(s3)CCCC4)CC2)cc1	-1.5	-4.8	26.0*	-1.7	3.3	30.3*	61.0*
SMILES	TAAR1 ag	TAAR1 antagonist	GPR7 antagonist	DAGLB inh	MPTP block	GPR7 antag conf	MCHR1 antag
CN(c1ccccc1)S(=O)(=O)c1ccc(NC(=O)c2nc(S(C)(=O)=O)ncc2Cl)cc1	18.2	48.9*	92.3*	-0.4	-2.5	91.4*	102.0*
CC(C)CNc1ncnc2c1ncn2[C@H]1CN(Cc2ccc3c(c2)OCO3)C[C@@H](CO)O1	1.4	-5.3	nt	nt	0.8	nt	nt
Cc1cnc(CNC(=O)c2ccc3sc([C@H]4C[C@H](O)[C@@H](CO)O4)nc3c2)cn1	0.7	-17.0	nt	nt	0.0	nt	nt
Cc1cc2c(cc1C)-n1nnnc1C(N(C)Cc1ccccc1)C(=O)N2 (centres undefined)	4.4	-1.0	nt	nt	0.8	nt	nt
Cc1c(C(=O)OCc2ccccc2)nnn1-c1nonc1N	4.2	-7.0	21.2*	-5.0	1.3	-3.2	6.3
CC(Oc1ccccc1)C(=O)Nc1ccc(C(N)=O)cc1 (centres undefined)	12.4	2.0	-5.6	0.2	-0.4	nt	nt
CCC(C)NCCOCCOc1ccc(Cl)cc1Br (centres undefined)	3.1	6.0	46.5*	2.6	2.5	10.0	16.4
Cc1ccc(NC(=O)CSc2nnc(-c3ccncc3)n2C)cc1C	6.3	5.1	83.1*	-1.3	1.4	-7.5	1.4
C/C(CC(=O)Nc1ccc2c(c1)OCCO2)=N\NC(=O)c1ccc([N+](=O)[O-])cc1Cl	2.0	-19.4	34.0*	1.7	-0.6	-5.3	-1.5
COc1ccc(C(=O)c2sc(Nc3cccc(OC)c3)c(C(=O)Nc3cccc(C)c3C)c2N)cc1	37.5*	31.9	79.2*	1.4	11.3	23.0	77.0*
O=S1(=O)CCN2C(Cc3ccc(SC(F)F)cc3)=CSC2=N1	6.4	6.1	23.9*	0.3	0.0	16.6	12.4
CN(Cc1ccc(N(C)C)cc1)C(=O)c1cc2ccccc2o1	0.1	-12.5	40.9*	-11.1	-0.2	10.4	26.2*
O=C(Cc1cccs1)N(Cc1ccco1)C1(C(=O)NC2CCCCC2)CCCCC1	14.5	-2.6	43.9*	-4.4	1.4	47.0*	52.5*
O=C(Cc1ccccc1)NNC(=O)Nc1ccc(Cl)c(Cl)c1	1.7	-2.9	7.3	-3.9	6.6	nt	nt
CCS(=O)(=O)c1ncc(Cl)c(C(=O)Nc2ccc(S(=O)(=O)N3CCC(C)CC3)cc2)n1	2.5	34.3	58.4*	4.3	-2.5	88.6*	95.0*
CC(C)(C)c1ccc(OCCOc2ccc(C(C)(C)C)cc2NC=O)c(NC=O)c1	6.4	43.2	19.1*	-3.1	14.1	29.1*	71.7*
CCOC(=O)CCc1c(C)c2ccc(OCC)c(C)c2oc1=O	11.1	24.6	32.2*	nt	nt	42.2*	30.2*
Cc1ccc(C2(C)NC(=O)N(CC(=O)Nc3ccc4c(c3)OCO4)C2=O)cc1 (centres undefined)	17.3	7.1	5.8	0.1	1.3	nt	nt
